Measured values taken from ChEMBL document CHEMBL5724801, “EUbOPEN Chemogenomics Library - Multiplex” (2024).
Values joined by “and” are separate entries in the source; they are usually repeats but may differ in a detail not shown here. Equal entries are not always repeated.

Tested on: Fibroblast
Experiment: Multiplex assay against human fibroblast
Type: toxicity, cell-based
Procedure, shortened: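 Cells were classed with CellPathfinder machine-learning gating, first as Hoechst high-intensity objects or normal cells, then (normal cells) as healthy, pyknosed or fragmented nuclei, and finally (pyknosed cells) as mitotic or apoptotic. Staining of live cells at seeding used Hoechst33342, BioTracker Green Microtubule Cytoskeleton Dye, MitoTracker Red and Annexin V Alexa Fluor 680, with imaging on a CQ1 microscope at 37°C and 5% CO2 after compound addition. Tubulin, mitochondrial-mass and membrane-permeability phenotypes are per cents of healthy-nucleus cells.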

[1] = 12 h, 1 µM, compound concentration 1 uM
[2] = 12 h, 10 µM, compound concentration 10 uM
[3] = 24 h, 1 µM, compound concentration 1 uM
[4] = 24 h, 10 µM, compound concentration 10 uM
[5] = 48 h, 1 µM, compound concentration 1 uM
[6] = 48 h, 10 µM, compound concentration 10 uM

CSc1nc(NC2CCCC2)c([N+](=O)[O-])c(NC2CCCC2)n1 [GS-39783] was tested, and the “Population Apoptotic (%)” value [1] was 50% and 39%, the “Population Fragmented Nuclei (%)” value [1] was 16% and 28% and the “Population Healthy Nuclei (%)” value [1] was 66% and 46%. The “Population Hoechst High Intensity Objects (%)” value [1] was 3% and 5%, the “Population Membrane Permeable-Phenotype (%)” value [1] was 2% and 10% and the “Population Mitochondria Different-Phenotype (%)” value [1] was 6% and 10%. The “Population Mitotic Cells (%)” value [1] was 50% and 60%, the “Population Normal (%)” value [1] was 96% and 94% and the “Population Pyknosed Nuclei (%)” value [1] was 16% and 25%. The “Population Tubulin-Different-Phenotype (%)” value [1] was 29% and 57%, the “Total Cell Count” value [1] was 137 and 135 and the “Population Apoptotic (%)” value [2] was 54% and 36%. For the same molecule, the “Population Fragmented Nuclei (%)” value [2] was 16% and 25%, the “Population Healthy Nuclei (%)” value [2] was 62% and 52% and the “Population Hoechst High Intensity Objects (%)” value [2] was 5% and 6%. For the same molecule, the “Population Membrane Permeable-Phenotype (%)” value [2] was 0% and 4%, the “Population Mitotic Cells (%)” value [2] was 45% and 63% and the “Population Normal (%)” value [2] was 94% and 93%. For the same molecule, the “Population Pyknosed Nuclei (%)” value [2] was 21%, the “Population Tubulin-Different-Phenotype (%)” value [2] was 39% and 70% and the “Total Cell Count” value [2] was 184 and 165. For the same molecule, the “Population Apoptotic (%)” value [3] was 30% and 32%, the “Population Fragmented Nuclei (%)” value [3] was 12% and 31% and the “Population Healthy Nuclei (%)” value [3] was 69% and 44%. For the same molecule, the “Population Hoechst High Intensity Objects (%)” value [3] was 2%, the “Population Membrane Permeable-Phenotype (%)” value [3] was 3% and 10% and the “Population Mitochondria Different-Phenotype (%)” value [3] was 4% and 12%. The “Population Mitotic Cells (%)” value [3] was 69% and 67%, the “Population Normal (%)” value [3] was 97% and the “Population Pyknosed Nuclei (%)” value [3] was 17% and 23%. The “Population Tubulin-Different-Phenotype (%)” value [3] was 27% and 60%, the “Total Cell Count” value [3] was 132 and 133 and the “Population Apoptotic (%)” value [4] was 58% and 36%. For the same molecule, the “Population Fragmented Nuclei (%)” value [4] was 17% and 25%, the “Population Healthy Nuclei (%)” value [4] was 65% and 52% and the “Population Hoechst High Intensity Objects (%)” value [4] was 2% and 7%. For the same molecule, the “Population Membrane Permeable-Phenotype (%)” value [4] was 0% and 6%, the “Population Mitochondria Different-Phenotype (%)” value [4] was 4% and 10% and the “Population Mitotic Cells (%)” value [4] was 41% and 63%. For the same molecule, the “Population Normal (%)” value [4] was 97% and 92%, the “Population Pyknosed Nuclei (%)” value [4] was 17% and 21% and the “Population Tubulin-Different-Phenotype (%)” value [4] was 33% and 57%. For the same molecule, the “Total Cell Count” value [4] was 172 and 164, the “Population Apoptotic (%)” value [5] was 70% and 33% and the “Population Fragmented Nuclei (%)” value [5] was 22% and 41%. For the same molecule, the “Population Healthy Nuclei (%)” value [5] was 69% and 44%, the “Population Hoechst High Intensity Objects (%)” value [5] was 4% and 3% and the “Population Mitochondria Different-Phenotype (%)” value [5] was 5% and 14%. The “Population Mitotic Cells (%)” value [5] was 30% and 66%, the “Population Normal (%)” value [5] was 95% and 96% and the “Population Pyknosed Nuclei (%)” value [5] was 7% and 14%. For the same molecule, the “Population Tubulin-Different-Phenotype (%)” value [5] was 29% and 60%, the “Total Cell Count” value [5] was 134 and 129 and the “Population Apoptotic (%)” value [6] was 66% and 60%. The “Population Fragmented Nuclei (%)” value [6] was 19% and 40%, the “Population Healthy Nuclei (%)” value [6] was 65% and 46% and the “Population Hoechst High Intensity Objects (%)” value [6] was 2% and 6%. The “Population Membrane Permeable-Phenotype (%)” value [6] was 1% and 6%, the “Population Mitochondria Different-Phenotype (%)” value [6] was 5% and 7% and the “Population Mitotic Cells (%)” value [6] was 33% and 40%. For the same molecule, the “Population Normal (%)” value [6] was 97% and 93%, the “Population Pyknosed Nuclei (%)” value [6] was 14% and 13% and the “Population Tubulin-Different-Phenotype (%)” value [6] was 41% and 60%. The “Total Cell Count” value [6] was 168 and 193.

In the case of CC[C@H](Nc1ncnc2[nH]cnc12)c1nc2cccc(F)c2c(=O)n1-c1ccccc1 [IDELALISIB], the “Population Apoptotic (%)” value [1] is reported as 12.5% and 30.56%, the “Population Fragmented Nuclei (%)” value [1] is reported as 8.54% and 3.76% and the “Population Healthy Nuclei (%)” value [1] is reported as 58.94% and 76.88%. For the same molecule, the “Population Hoechst High Intensity Objects (%)” value [1] was 7.17% and 0%, the “Population Membrane Permeable-Phenotype (%)” value [1] was 3.45% and 2.8% and the “Population Mitochondria Different-Phenotype (%)” value [1] was 10.34% and 11.89%. For the same molecule, the “Population Mitotic Cells (%)” value [1] was 87.5% and 69.44%, the “Population Normal (%)” value [1] was 92.83% and 100% and the “Population Pyknosed Nuclei (%)” value [1] was 32.52% and 19.35%. The “Population Tubulin-Different-Phenotype (%)” value [1] was 22.76% and 24.48%, the “Total Cell Count” value [1] was 265 and 186 and the “Population Apoptotic (%)” value [2] was 7.84% and 18.6%. The “Population Fragmented Nuclei (%)” value [2] was 13.24% and 8.44%, the “Population Healthy Nuclei (%)” value [2] was 63.47% and 72.44% and the “Population Hoechst High Intensity Objects (%)” value [2] was 0%. For the same molecule, the “Population Membrane Permeable-Phenotype (%)” value [2] was 11.51% and 11.04%, the “Population Mitochondria Different-Phenotype (%)” value [2] was 16.55% and 16.56% and the “Population Mitotic Cells (%)” value [2] was 92.16% and 81.4%. For the same molecule, the “Population Normal (%)” value [2] was 100%, the “Population Pyknosed Nuclei (%)” value [2] was 23.29% and 19.11% and the “Population Tubulin-Different-Phenotype (%)” value [2] was 53.24% and 61.96%. The “Total Cell Count” value [2] was 219 and 225, the “Population Apoptotic (%)” value [3] was 12.5% and 29.41% and the “Population Fragmented Nuclei (%)” value [3] was 8.53% and 9.31%. For the same molecule, the “Population Healthy Nuclei (%)” value [3] was 69.77% and 82.35%, the “Population Hoechst High Intensity Objects (%)” value [3] was 5.84% and 0% and the “Population Membrane Permeable-Phenotype (%)” value [3] was 6.11% and 1.79%. The “Population Mitochondria Different-Phenotype (%)” value [3] was 3.89% and 7.14%, the “Population Mitotic Cells (%)” value [3] was 87.5% and 70.59% and the “Population Normal (%)” value [3] was 94.16% and 100%. The “Population Pyknosed Nuclei (%)” value [3] was 21.71% and 8.33%, the “Population Tubulin-Different-Phenotype (%)” value [3] was 16.67% and 20.24% and the “Total Cell Count” value [3] was 274 and 204. The “Population Apoptotic (%)” value [4] was 8.33% and 21.88%, the “Population Fragmented Nuclei (%)” value [4] was 9.91% and 5.37% and the “Population Healthy Nuclei (%)” value [4] was 73.87% and 79.02%. The “Population Hoechst High Intensity Objects (%)” value [4] was 0%, the “Population Membrane Permeable-Phenotype (%)” value [4] was 9.15% and 6.79% and the “Population Mitochondria Different-Phenotype (%)” value [4] was 15.24% and 12.35%. The “Population Mitotic Cells (%)” value [4] was 91.67% and 78.12%, the “Population Normal (%)” value [4] was 100% and the “Population Pyknosed Nuclei (%)” value [4] was 16.22% and 15.61%. The “Population Tubulin-Different-Phenotype (%)” value [4] was 46.95% and 64.2%, the “Total Cell Count” value [4] was 222 and 205 and the “Population Apoptotic (%)” value [5] was 40.74% and 37.5%. The “Population Fragmented Nuclei (%)” value [5] was 8.52% and 5.13%, the “Population Healthy Nuclei (%)” value [5] was 81.48% and 90.77% and the “Population Hoechst High Intensity Objects (%)” value [5] was 7.22% and 0%. For the same molecule, the “Population Membrane Permeable-Phenotype (%)” value [5] was 1.36% and 3.39%, the “Population Mitochondria Different-Phenotype (%)” value [5] was 11.36% and 3.39% and the “Population Mitotic Cells (%)” value [5] was 59.26% and 62.5%. For the same molecule, the “Population Normal (%)” value [5] was 92.78% and 100%, the “Population Pyknosed Nuclei (%)” value [5] was 10% and 4.1% and the “Population Tubulin-Different-Phenotype (%)” value [5] was 9.09% and 16.95%. The “Total Cell Count” value [5] was 291 and 195, the “Population Apoptotic (%)” value [6] was 25% and 23.81% and the “Population Fragmented Nuclei (%)” value [6] was 12.65% and 4.81%. The “Population Healthy Nuclei (%)” value [6] was 82.45% and 85.1%, the “Population Hoechst High Intensity Objects (%)” value [6] was 0% and the “Population Membrane Permeable-Phenotype (%)” value [6] was 3.96% and 10.73%. The “Population Mitochondria Different-Phenotype (%)” value [6] was 11.39% and 11.3%, the “Population Mitotic Cells (%)” value [6] was 75% and 76.19% and the “Population Normal (%)” value [6] was 100%. The “Population Pyknosed Nuclei (%)” value [6] was 4.9% and 10.1%, the “Population Tubulin-Different-Phenotype (%)” value [6] was 30.2% and 57.06% and the “Total Cell Count” value [6] was 245 and 208.
